Data as given in paper PMC7954469 (European journal of medicinal chemistry, 2021).
Read-outs that look alike come from different tables or passages of the source. Where a SMILES comes first, the peptide text is derived from it. [ ]: non-standard residue; d: D form. The star is where a group is joined. Cbz = O=C(OCc1ccccc1)*

How the values were obtained:
Ub^G76V-GFP [1] = details: read-out: Apparent IC50 Ub^G76V-GFP; adapted from reference; cited from earlier work
C522A-p97 = C522A-p97 (Homo sapiens, UniProt P55072, C522A); details: cited from earlier work
ODD-Luc = details: read-out: Apparent IC50 ODD-Luc; adapted from reference; cited from earlier work
p97 [2] = target: T1, p97 (Homo sapiens, UniProt P55072); details: read-out: Apparent IC50 p97; ATPase activity; adapted from reference; cited from earlier work
Syk = details: cited from earlier work
p97 [3] = details: cited from earlier work
p97 [4] = target: T1, p97; assay: p97 ATPase activity assay; format: biochemical
T532C-yeast Cdc48 = T532C-yeast Cdc48 (Saccharomyces cerevisiae, UniProt P25694, T532C); assay: ATPase activity assay, T532C-yeast Cdc48; format: biochemical
[5] = test system: NMS-873 resistant HCT116 cell line harboring A530T p97 mutant (NMS-R); assay: Anti-proliferative assay, NMS-873 resistant HCT116; format: cell-based, human; details: compared with parental HCT116; listed as PPA
Outline: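 Cells were grown in RPMI1640 or DMEM with 5% FBS and 1% penicillin-streptomycin. Seeding was 750 or 3000 cells/well, set from each line's luminescence–cell-number standard curve. After 24 h, cells got test compound (eight three-fold dilutions) for 48 h at 37 °C, 5% CO2. Viability was read by CellTiter-Glo luminescence. IC50 came from % growth versus DMSO control. Data are mean ± SEM of four replicate experiments.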

Ub^G76V-GFP [6] = assay: Washout; format: cell-based, human; details: cycloheximide, additional 17 h
Human 26S proteasome = Human 26S proteasome (Homo sapiens, UniProt P28074); assay: Human 26S proteasome activity assay; format: biochemical; details: 5, 25, or 50 μM; affinity-purified 26S proteasome from Hek293 cells; listed as PPA
Outline: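 26S proteasome was affinity-purified from HEK293 cells stably expressing tagged Rpn11. Suc-LLVY-AMC (60 μM) then started the reaction. Fluorescence was read every 3 min for 30 min, in sextuplicate.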

Hamster NSF = Hamster NSF (Cricetulus griseus, UniProt P18708); assay: ATPase activity assay, NSF; format: biochemical
TCRα-GFP = assay: TCRα-GFP; format: cell-based, human; details: 10 μM, 60 min or 120 min, cycloheximide, HEK293 cells
Outline: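 HEK293 cells stably expressing TCRα-GFP were pretreated 1 h with 4 μM MG132, then washed. They were then incubated with 50 μM cycloheximide plus 10 μM test compound, or MG132 as control, for 60 or 120 min before harvest. Lysates were immunoblotted with anti-GFP, with anti-p97 as loading control, and detected by ECL.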

Yeast Cdc48 = Yeast Cdc48 (Saccharomyces cerevisiae, UniProt P25694); assay: ATPase activity assay, yeast Cdc48; format: biochemical
[7] = test system: CB-5083 resistant HCT116 cell line harboring D649A, T688A p97 mutant (CB-R); assay: Anti-proliferative assay, CB-5083 resistant HCT116; format: cell-based, human; details: compared with parental HCT116; listed as PPA
cancer cell lines = details: cited from earlier work
C522A mutant = details: cited from earlier work

T1 sequence (P55072 whole entry): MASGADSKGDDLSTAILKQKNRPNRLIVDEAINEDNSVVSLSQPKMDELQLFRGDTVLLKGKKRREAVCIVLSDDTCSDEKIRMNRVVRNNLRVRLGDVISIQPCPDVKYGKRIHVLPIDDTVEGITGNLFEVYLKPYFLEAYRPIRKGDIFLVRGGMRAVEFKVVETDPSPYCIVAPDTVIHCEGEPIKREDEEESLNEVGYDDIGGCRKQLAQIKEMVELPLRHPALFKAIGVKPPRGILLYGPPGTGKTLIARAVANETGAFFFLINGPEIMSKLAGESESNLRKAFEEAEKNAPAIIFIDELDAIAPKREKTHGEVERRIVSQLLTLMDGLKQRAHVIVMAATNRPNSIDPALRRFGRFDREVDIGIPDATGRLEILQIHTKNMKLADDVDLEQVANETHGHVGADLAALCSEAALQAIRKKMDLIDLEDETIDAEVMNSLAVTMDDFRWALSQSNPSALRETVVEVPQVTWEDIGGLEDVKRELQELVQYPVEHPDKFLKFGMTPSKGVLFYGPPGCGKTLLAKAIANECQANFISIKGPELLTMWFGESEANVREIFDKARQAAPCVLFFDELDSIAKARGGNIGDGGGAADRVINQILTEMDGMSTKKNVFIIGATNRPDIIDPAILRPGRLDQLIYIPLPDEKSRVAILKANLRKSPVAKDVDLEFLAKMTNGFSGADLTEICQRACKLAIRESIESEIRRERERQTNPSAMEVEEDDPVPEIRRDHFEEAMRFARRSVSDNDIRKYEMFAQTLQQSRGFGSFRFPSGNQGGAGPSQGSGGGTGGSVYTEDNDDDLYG
T532C-yeast Cdc48, sequence (P25694 whole entry T532C): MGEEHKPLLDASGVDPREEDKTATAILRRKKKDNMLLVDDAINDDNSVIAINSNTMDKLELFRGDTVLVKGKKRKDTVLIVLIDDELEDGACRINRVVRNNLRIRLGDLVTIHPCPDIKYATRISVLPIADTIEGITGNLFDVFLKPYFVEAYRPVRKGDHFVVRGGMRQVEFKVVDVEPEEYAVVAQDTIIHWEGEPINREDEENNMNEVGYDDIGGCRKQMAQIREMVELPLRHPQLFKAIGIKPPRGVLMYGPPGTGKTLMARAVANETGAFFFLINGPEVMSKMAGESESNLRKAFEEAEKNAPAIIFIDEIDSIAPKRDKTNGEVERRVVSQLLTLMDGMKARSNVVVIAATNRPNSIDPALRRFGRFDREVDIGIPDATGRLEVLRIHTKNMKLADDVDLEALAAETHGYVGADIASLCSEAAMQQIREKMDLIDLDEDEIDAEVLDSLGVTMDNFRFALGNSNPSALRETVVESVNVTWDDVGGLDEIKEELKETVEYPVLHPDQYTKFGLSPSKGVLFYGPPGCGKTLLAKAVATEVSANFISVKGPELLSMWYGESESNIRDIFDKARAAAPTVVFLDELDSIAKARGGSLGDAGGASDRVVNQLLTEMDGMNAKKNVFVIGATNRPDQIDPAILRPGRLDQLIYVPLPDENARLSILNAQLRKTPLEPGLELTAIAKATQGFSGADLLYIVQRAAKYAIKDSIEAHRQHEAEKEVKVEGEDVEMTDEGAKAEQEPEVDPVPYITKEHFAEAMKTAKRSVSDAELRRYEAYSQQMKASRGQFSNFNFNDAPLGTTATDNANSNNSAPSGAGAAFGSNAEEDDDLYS
Hamster NSF, sequence (P18708 whole entry): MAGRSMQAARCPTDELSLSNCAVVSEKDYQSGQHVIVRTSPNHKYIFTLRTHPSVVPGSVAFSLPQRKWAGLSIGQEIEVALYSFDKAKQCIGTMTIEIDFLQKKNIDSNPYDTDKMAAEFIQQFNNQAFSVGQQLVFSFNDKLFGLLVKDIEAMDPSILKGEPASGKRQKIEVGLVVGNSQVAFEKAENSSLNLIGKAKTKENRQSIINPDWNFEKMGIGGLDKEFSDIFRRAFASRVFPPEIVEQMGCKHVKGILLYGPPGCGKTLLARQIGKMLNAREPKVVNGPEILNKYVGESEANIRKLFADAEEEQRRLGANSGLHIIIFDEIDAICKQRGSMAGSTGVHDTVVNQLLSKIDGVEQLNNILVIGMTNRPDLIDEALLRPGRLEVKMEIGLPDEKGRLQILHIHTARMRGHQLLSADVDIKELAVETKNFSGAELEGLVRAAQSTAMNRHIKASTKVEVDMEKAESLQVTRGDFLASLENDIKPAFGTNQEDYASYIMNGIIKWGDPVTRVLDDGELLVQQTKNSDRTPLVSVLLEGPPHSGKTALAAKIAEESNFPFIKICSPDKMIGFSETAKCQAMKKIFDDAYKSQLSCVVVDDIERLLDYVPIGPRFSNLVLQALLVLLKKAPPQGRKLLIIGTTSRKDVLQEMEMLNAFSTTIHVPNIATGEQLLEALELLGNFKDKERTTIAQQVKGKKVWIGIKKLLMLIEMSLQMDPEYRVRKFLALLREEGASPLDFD
Yeast Cdc48, sequence (P25694 whole entry): as the sequence (P25694 whole entry T532C) above, with C532T counted along it
C522A-p97, sequence (P55072 whole entry C522A): as the sequence (P55072 whole entry) above, with C522A counted along it

For “3,4-methylenedioxy-β-nitrostyrene [Compound 2]”, the IC50 (Ub^G76V-GFP [1]) is given as 1.6 ± 0.4 µM, the “Activity towards the C522A mutant (in words)” value (C522A-p97) is given as “poor activity” and the IC50 (ODD-Luc) is given as 3.9 ± 1 µM. For the same molecule, the IC50 (p97 [2]) was 1.7 ± 0.5 µM and the “IC50 Syk (in words)” value (Syk) was “submicromolar”.
In the case of `O=C(/C=C1\Nc2ccccc2C(=O)N2CCC[C@@H]12)/C=C/c1c[nH]c2ccc(I)cc12` [5’-I-Fuligocandin B], the IC50 (p97 [3]) is given as 7 µM.
For `Cc1ccc(-c2c(C(=O)CF)n(CCCO)c3ncnc(N)c23)cc1` [Compound 5], the “Less active than compound 4” value (p97 [4]; in vitro and cell-based p97 assays, summary of Table 1) was 10 fold.
In the case of `O=C(O)/C=C/c1ccc2c(c1)OCO2` [Compound 7], the “Activity in ATPase and Ub^G76V-GFP turnover assays (in words)” value (p97 [4]; summary of Tables 2 and 3) is reported as “complete loss of activity”.
For `CC(C)(C)n1nc(-c2ccccc2)c2c(N)ncnc21` [Compound 17, 4-amino-1-tert-butyl-3-phenyl pyrazolo[3,4-d]pyrimidine], the IC50 (T532C-yeast Cdc48) was over 100 µM.
For `C=CC(=O)Nc1ncnc2c1c(-c1ccccc1)nn2C(C)(C)C` [Compound 18, N-(1-(tert-butyl)-3-phenyl-1H-pyrazolo[3,4-d]pyrimidin-4-yl)acrylamide], the “Anti-proliferative activity in NMS-R HCT116 (in words)” value [5] was “can inhibit growth”, the “Reversibility: Ub^G76V-GFP degradation after washout (in words)” value (Ub^G76V-GFP [6]) was “irreversibly block degradation” and the “Inhibition of hydrolysis of LLVY-AMC by 26S proteasome (in words)” value (Human 26S proteasome) was “did not inhibit”. For the same molecule, the IC50 (Hamster NSF) was 100 µM, the “NSF less sensitive than p97” value (Hamster NSF) was “more than 100 fold” and the “Degradation of ERAD substrate TCRα-GFP (in words)” value (TCRα-GFP) was “block degradation”. The IC50 (Yeast Cdc48) was 300 µM, the “Anti-proliferative activity in CB-R HCT116 (in words)” value [7] was “can inhibit growth” and the “Selectivity on wild-type vs. Cys522-mutated p97” value (p97 [4]) was “up to 100 fold”.
For `CC(C)(C)n1nc(-c2ccc3ccccc3c2)c2c(N)ncnc21` [Compound 21, 2-Naphthyl pyrazolopyrimidine], the IC50 (T532C-yeast Cdc48) was over 100 µM.
With `CC(C)C[C@@H](C=O)NC(=O)[C@@H](CC(C)C)NC(=O)[C@H](CC(C)C)NC(=O)OCc1ccccc1` [MG132] (Cbz-Leu-[dL]-Leu-aldehyde) the “Reversibility: Ub^G76V-GFP degradation after washout (in words)” value (Ub^G76V-GFP [6]) was “degraded after washing out”.
In the case of `COc1cccc2c(NCc3ccccc3)nc(-n3c(N)nc4ccccc43)nc12` [ML240], the IC50 (p97 [3]) is listed as about 0.1 µM.
In the case of `c1ccc(CNc2nc(N3CCOc4ccccc43)nc3c2CCCC3)cc1` [ML241], the IC50 (p97 [3]) is listed as about 0.1 µM.
For `CC(C)N1CCN(CCNC2CCN(c3cccc(-c4cc5cc(F)ccc5[nH]4)c3)CC2)CC1` [UPCDC30245], the IC50 (p97 [3]; allosteric p97 inhibitor) is given as 0.027 µM.
In the case of `CC(=O)OCC1=C(C)C[C@H]([C@@H](C)[C@H]2CC[C@H]3[C@@H]4C[C@H]5O[C@]56[C@@H](O)C=CC(=O)[C@]6(C)[C@H]4CC[C@]23C)OC1=O` [Withaferin A 27-Acetate], the “Anti-proliferative effects at lower concentration than p97 IC50” value (cancer cell lines) is listed as 10 fold, the IC50 (p97 [3]; wild-type p97) is listed as 21 µM and the “Inhibition against the C522A mutant (in words)” value (C522A mutant) is listed as “didn’t show inhibition”.
For `CC1CCCC=CC(=O)c2c(O)cc(O)cc2CC(=O)O1` (stereo not shown) [Δ(10,11)-Dehydrocurvularin], the IC50 (p97 [3]; covalent bond with Cys522) is given as 15.3 ± 9.9 µM.
For Oxaspirol B, the IC50 (p97 [3]) is listed as 31.2 ± 3 µM.
